Measurements of several laboratories.
Compare with care: the assays were run in different laboratories.
KDR: Vascular endothelial growth factor receptor 2 (KDR, Homo sapiens, UniProt P35968)
PADI1: Protein-arginine deiminase type-1 (PADI1, Homo sapiens, UniProt Q9ULC6)
CDK16: Cyclin-dependent kinase 16 (CDK16, Homo sapiens, UniProt Q00536)
ATAD2 bromodomain: ATPase family AAA domain-containing protein 2, bromodomain (ATAD2, Homo sapiens, UniProt Q6PL18)

`COc1ccc(NC(=O)c2c(Nc3ccccc3)sc(C#N)c2NC(=O)CNc2ccc([N+](=O)[O-])cc2)cc1` has a remaining activity of 68.8% (KDR; enzyme activity, inhibitor; 100 µM).
The kinact/KI of `CC(C)(C)n1nnc([C@H](CCCNC(=N)CF)NC(=O)c2ccccc2)n1` is reported as 26.6 M⁻¹ s⁻¹ (PADI1; enzyme activity, inhibitor).
The ΔTm of `Cn1c2c(Cl)c(Cl)ccc2c2cc[nH]c(=O)c21` is reported as 0 °C (CDK16; thermal stability, DSF; 10 µM).
With `COc1ccc(NC(=O)c2c(Nc3ccccc3)sc(C#N)c2NC(=O)CNc2ccc(Cl)cc2)cc1` the remaining activity was 41.1% (KDR; enzyme activity, inhibitor; 1 µM).
With `CC(C)(C)n1nnc([C@H](CCCNC(=N)CF)NC(=O)c2ccccc2C(=O)O)n1` the kinact/KI was 1670 M⁻¹ s⁻¹ (PADI1; enzyme activity, inhibitor).
With `CCC1(CC)NC(=O)c2c(c3ccc(Cl)c(Cl)c3n2C)C1C#N` (centres unmarked) the ΔTm was 0.3 °C (CDK16; thermal stability, DSF; 10 µM).
`CN(C)C1CCN(CC#Cc2nn(C3CCCC3)c3nc(NCc4ccccc4)ncc23)C1` (centres unmarked) gave an inhibition of 7% (cGMP-dependent protein kinase 2 (PRKG2, Homo sapiens, UniProt Q13237); enzyme activity, inhibitor, FRET; 0.1 µM).
For `C[S+]([O-])c1ccc(-c2nc(-c3ccncc3)c(-c3ccc(F)cc3)[nH]2)cc1` (centres unmarked), the ΔTm was -1.47 °C (ATAD2 bromodomain; thermal stability, DSF; 10 µM).
For `NC(=O)N/N=C/c1ccc([N+](=O)[O-])o1`, the inhibition was 31% (Glycogen synthase kinase-3 beta (GSK3B, Homo sapiens, UniProt P49841); enzyme activity, inhibitor, ADP detection; 100 µM).
For `N=C(CF)NCCC[C@H](NC(=O)c1ccccc1)c1nn[nH]n1`, the kinact/KI was 5.75 M⁻¹ s⁻¹ (PADI1; enzyme activity, inhibitor).
The remaining activity of `O=C(O)c1ccc2c(c1)nc(NCCc1cccc(Cl)c1)c1ncncc12` is reported as 76% (Dual specificity tyrosine-phosphorylation-regulated kinase 2 (DYRK2, Homo sapiens, UniProt Q92630); enzyme activity, inhibitor, radiometric; 1 µM).
`Cc1ccc(C(=O)Nc2ccc(CN3CCN(C)CC3)c(C(F)(F)F)c2)cc1C#Cc1cnc2cccnn12` has a remaining activity of 70% (Phosphatidylinositol 4,5-bisphosphate 3-kinase catalytic subunit alpha isoform (PIK3CA, Homo sapiens, UniProt P42336, H1047L); enzyme activity, inhibitor; 23.5 nM).
`N=C(CF)NCCC[C@H](NC(=O)c1ccc(-c2ccccc2)cc1)c1nn[nH]n1` gave a kinact/KI of 13.7 M⁻¹ s⁻¹ (PADI1; enzyme activity, inhibitor).
The remaining activity of `COc1ccc(NC(=O)c2c(Nc3ccccc3)sc(C(=O)NN=Cc3ccc(Cl)cc3)c2NC(C)=O)cc1` is reported as 71.4% (KDR; enzyme activity, inhibitor; 10 µM).
`Cc1cc2c(cc1N1C(=O)c3cccc4c(Cl)ccc(c34)C1=O)n(C)c(=O)n2C` gave a ΔTm of 0 °C (ATAD2 bromodomain; thermal stability, DSF; 10 µM).
The remaining activity of `COc1ccc(NC(=O)c2c(Nc3ccccc3)sc(C(=O)NN=Cc3ccc(OC)c(O)c3)c2NC(C)=O)cc1` is reported as 99% (KDR; enzyme activity, inhibitor; 10 nM).
`CC(C)(C)n1nnc([C@H](CCCNC(=N)CCl)NC(=O)c2ccc(-c3ccccc3)cc2)n1` gave a kinact/KI of 46.2 M⁻¹ s⁻¹ (PADI1; enzyme activity, inhibitor).
`COc1ccc(C=NNC(=O)c2sc(Nc3ccccc3)c(C(=O)Nc3ccc(OC)cc3)c2NC(C)=O)cc1` has a remaining activity of 96% (KDR; enzyme activity, inhibitor; 10 nM).
With `N=C(CCl)NCCC[C@H](NC(=O)c1ccc(-c2ccccc2)cc1)c1nn[nH]n1` the kinact/KI was 51.7 M⁻¹ s⁻¹ (PADI1; enzyme activity, inhibitor).
The remaining activity of `COc1ccc(NC(=O)c2c(Nc3ccccc3)sc(C(=O)NN=Cc3cc(OC)c(OC)c(OC)c3)c2NC(C)=O)cc1` is reported as 72.2% (KDR; enzyme activity, inhibitor; 100 µM).
For `CC1(C)NC(=O)c2[nH]c3c(Cl)c(Cl)ccc3c2C1C#N` (centres unmarked), the ΔTm was 0.4 °C (CDK16; thermal stability, DSF; 10 µM).
For `Nc1ncnc2occ(-c3ccc(NC(=O)Nc4cc(C(F)(F)F)ccc4F)cc3)c12`, the remaining signal was 19% (1-phosphatidylinositol 3-phosphate 5-kinase (PIKFYVE, Homo sapiens, UniProt Q9Y2I7); cell-free assay; 20 µM).
`NCCCC[C@H](NC(=O)[C@@H]1CCCN1C(=O)[C@@H]1CSSC[C@H](N)C(=O)N[C@@H](Cc2ccc(O)cc2)C(=O)N[C@@H](Cc2ccccc2)C(=O)N[C@@H](CCC(N)=O)C(=O)N[C@@H](CC(N)=O)C(=O)N1)C(=O)NCC(N)=O` has an Emax of about 100% (Vasopressin V1a receptor (AVPR1A, Homo sapiens, UniProt P37288); calcium signal, agonist; CHO-S).
